From paper PMC4070457 (Drugs in R&D, 2014)

How the values were obtained:
[1] = Pharmacokinetics of FA after IV and oral; type: in vivo, Sprague-Dawley rats; details: for clearance: Sprague-Dawley, rat, serum, iv
[2] = Tolerability / toxicity observation during the pharmacokinetic studies; type: in vivo, Sprague-Dawley rats
How it was run: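 Male Sprague-Dawley rats with jugular catheters were watched for toxic signs, including chromodacryorrhea, while on the pharmacokinetic study. Nine rats each received 25 mg/kg IV and 25 mg/kg PO (gavage) in saline, with sampling to 8 h. Separate IV dosing was at 10, 25 and 75 mg/kg. Animals were killed in a CO2 chamber after each study.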

[3] = oral 20 mg/kg, acyl carbon radiolabelled FA; cited from earlier work
[4] = cited from earlier work
[5] = cited from earlier work; remark: listed apart in the source
HNSCC = details: oral dose of 25 mg/kg per day; cited from earlier work

Structure (SMILES): CCCCc1ccc(C(=O)O)nc1 [fusaric acid, 5-butlypicolinic acid]
- time until FA serum concentration fell below the lower limit of quantitation (10 µM) ([1]; 25 mg/kg IV or PO, all animals): ≤ 4 h
- Vd (apparent volume of distribution) ([1]; 25 mg/kg oral, average): 182 ± 27 mL
- clearance ([1]; 10 mg/kg, 10 mg/kg IV): 0.783 mL/min
- clearance ([1]; 25 mg/kg, 25 mg/kg IV): 1.35 mL/min
- Toxicity (i.e., chromodacyrea) ([2]; 25 mg/kg IV and PO, nine animals): not observed
- adverse effects ([2]; IV doses of 10, 25, and 75 mg/kg): no adverse effects observed
- calculated FA concentration at peak radioactivity [3]: 42 ± 7.4 µg/mL
- FA excreted unchanged in the urine [4]: < 5%
- dose at which adverse effects were observed [5]: 100 mg/kg
- efficacy toward HNSCC (HNSCC): efficacious
